Assay results: ChEMBL document CHEMBL1122281, “Synthesis and antifilarial activity of N-[4-[[4-alkoxy-3-[(dialkylamino)methyl]phenyl]amino]- 2-pyrimidinyl]-N'-phenylguanidines” (J Med Chem, 1983)

How the values were obtained:
[1] = system: Litomosoides carinii; test: Antifilarial activity against Litomosoides carinii infections in the Jird at dose 100 mg/kg administered orally; assay type: functional; details: route oral
How it was run: (§1)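 L. carinii-infected jirds were dosed. Survivors were killed 55–70 days after the first dose, and the pleural and peritoneal cavities were searched for adult worms. Live worms at autopsy were scored as a percentage relative to sham-dosed controls. Adult worm reduction above 60% was the activity criterion.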

[2] = system: Litomosoides carinii; test: Antifilarial activity against Litomosoides carinii infections in the Jird at dose 3 mg/kg administered orally; assay type: functional; details: route oral; how it was run: as §1
[3] = system: Litomosoides carinii; test: Antifilarial activity against Litomosoides carinii infections in the Jird at dose 200 mg/kg administered subcutaneously; assay type: functional; details: route subcutaneous; how it was run: as §1
[4] = system: Litomosoides carinii; test: Antifilarial activity against Litomosoides carinii infections in the Jird at dose 25 mg/kg administered orally; assay type: functional; details: route oral; how it was run: as §1
[5] = system: Litomosoides carinii; test: Antifilarial activity against infections of Litomosoides carinii in the Jird by oral route(dose (mg/kg) is given in parentheses); assay type: functional; how it was run: as §1
[6] = Antifilarial activity against Litomosoides carinii infections in the Jird at dose 100 mg/kg administered subcutaneously; two or more animals died prematurely considered to be drug toxicity.; assay type: organism-based, Meriones unguiculatus; set-up: dose 100 mg/kg, route subcutaneous; details: gerbil, in vivo, sc
How it was run: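 Jirds infected with Litomosoides carinii. Surviving animals killed 55–70 days after first drug dose; pleural and peritoneal cavities searched for adult worms. Live worm count at autopsy scored as percentage relative to sham-dosed controls. Activity criterion: adult worm reduction exceeding 60%.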

[7] = system: Litomosoides carinii; test: Antifilarial activity against Litomosoides carinii infections in the Jird at dose 100 mg/kg administered subcutaneously; details: route subcutaneous
[8] = system: Litomosoides carinii; test: Antifilarial activity against Litomosoides carinii infections in the Jird at dose 25 mg/kg administered subcutaneously; assay type: functional; details: route subcutaneous; how it was run: as §1
[9] = system: Litomosoides carinii; test: (§2) Antifilarial activity against Litomosoides carinii infections in the Jird at dose 100 mg/kg administered subcutaneously; assay type: functional; details: route subcutaneous; how it was run: as §1
[10] = system: Litomosoides carinii; test: Antifilarial activity against Litomosoides carinii infections in the Jird at dose 0.5 mg/kg administered orally; assay type: functional; details: route oral; how it was run: as §1
[11] = system: Litomosoides carinii; test: Antifilarial activity against Litomosoides carinii infections in the Jird at dose 50 mg/kg administered subcutaneously; assay type: functional; details: route subcutaneous; how it was run: as §1
[12] = system: Litomosoides carinii; test: Antifilarial activity against Litomosoides carinii infections in the Jird at dose 400 mg/kg administered orally; assay type: functional; details: route oral; how it was run: as §1
[13] = system: Litomosoides carinii; test: Antifilarial activity against Litomosoides carinii infections in the Jird at dose 200 mg/kg administered orally; assay type: functional; details: route oral; how it was run: as §1
[14] = system: Litomosoides carinii; test: Antifilarial activity against Litomosoides carinii infections in the Jird at dose 400 mg/kg administered subcutaneously; assay type: functional; details: route subcutaneous; how it was run: as §1
[15] = system: Litomosoides carinii; test: Antifilarial activity against Litomosoides carinii infections in the Jird at dose 600 mg/kg administered orally; assay type: functional; details: route oral; how it was run: as §1
[16] = system: Litomosoides carinii; test: Antifilarial activity against Litomosoides carinii infections in the Jird at dose 6.25 mg/kg administered subcutaneously; assay type: functional; details: route subcutaneous; how it was run: as §1
[17] = system: Litomosoides carinii; test: Antifilarial activity against Litomosoides carinii infections in the Jird at dose 1.56 mg/kg administered subcutaneously; assay type: functional; details: route subcutaneous; how it was run: as §1
[18] = system: Litomosoides carinii; test: Antifilarial activity against Litomosoides carinii infections in the Jird at dose 12 mg/kg administered orally; assay type: functional; details: route oral; how it was run: as §1
[19] = system: Litomosoides carinii; test: Antifilarial activity against Litomosoides carinii infections in the Jird at dose 50 mg/kg administered orally; assay type: functional; details: route oral; how it was run: as §1
[20] = system: Litomosoides carinii; test: Antifilarial activity against Litomosoides carinii infections in the Jird at dose 6 mg/kg administered subcutaneously; assay type: functional; details: route subcutaneous; how it was run: as §1
[21] = system: Litomosoides carinii; test: as §2; assay type: functional; details: route subcutaneous; how it was run: as §1; remark: listed apart in the source

## CN1CCN(Cc2cc(Nc3cc(C(F)(F)F)nc(/N=C(\N)Nc4ccc(C(F)(F)F)cc4)n3)ccc2O)CC1
[1]
  Reduction of live worms: 100%
[2]
  Reduction of live worms: 5%
[3]
  Reduction of live worms: 96%
[4]
  Reduction of live worms: 40%

## Cc1ccc(C(=O)Nc2ccc(S(=O)(=O)O)c3cc(S(=O)(=O)O)cc(S(=O)(=O)O)c23)cc1NC(=O)c1cccc(NC(=O)Nc2cccc(C(=O)Nc3cc(C(=O)Nc4ccc(S(=O)(=O)O)c5cc(S(=O)(=O)O)cc(S(=O)(=O)O)c45)ccc3C)c2)c1 [SURAMIN]
[5]
  Reduction of live worms: 98%

## CCOc1ccc(Nc2nc(/N=C(\N)Nc3ccc(Cl)c(Cl)c3)nc3c2CCCC3)cc1CN(CC)CC
[6]
  Animals dead: > 2
[7]
  Reduction of live worms: 0%
[4]
  Reduction of live worms: 54%

## CCN(C)Cc1cc(Nc2cc(C(F)(F)F)nc(/N=C(\N)Nc3ccc(Cl)c(Cl)c3)n2)ccc1O
[8]
  Reduction of live worms: 100%
[9]
  Reduction of live worms: 100%
[10]
  Reduction of live worms: 100%
[2]
  Reduction of live worms: 97%
[4]
  Reduction of live worms: 100%

## CCN(CC)C(=O)N1CCN(C)CC1 [DIETHYLCARBAMAZINE]
[11]
  Reduction of live worms: 89%
[9]
  Reduction of live worms: 100%

## CCNCc1cc(Nc2cc(C(F)(F)F)nc(/N=C(\N)Nc3ccc(Cl)c(Cl)c3)n2)ccc1O
[8]
  Reduction of live worms: 100%
[9]
  Reduction of live worms: 100%
[10]
  Reduction of live worms: 97%
[2]
  Reduction of live worms: 97%
[4]
  Reduction of live worms: 100%

## CN1CCN(Cc2cc(Nc3cc(C(F)(F)F)nc(/N=C(\N)Nc4ccc(Cl)c(Cl)c4)n3)ccc2O)CC1
[1]
  Reduction of live worms: 100%
[2]
  Reduction of live worms: 0%
[6]
  Animals dead: > 2
[12]
  Reduction of live worms: 100%
[13]
  Reduction of live worms: 100%
[4]
  Reduction of live worms: 100%
[14]
  Reduction of live worms: 99%

## CCCCN(CC)CCNc1cc(C)nc(/N=C(\N)Nc2ccc(Cl)c(Cl)c2)n1
[15]
  Reduction of live worms: 66%

## COC(=O)Nc1nc2cc(C(=O)c3ccccc3)ccc2[nH]1 [MEBENDAZOLE]
[8]
  Reduction of live worms: 100%
[16]
  Reduction of live worms: 100%
[17]
  Reduction of live worms: 97%

## COc1ccc(Nc2cc(C(F)(F)F)nc(/N=C(\N)Nc3ccc(Cl)cc3)n2)cc1CN1CCCC1
[10]
  Reduction of live worms: 100%
[18]
  Reduction of live worms: 100%
[2]
  Reduction of live worms: 99%
[19]
  Reduction of live worms: 100%

## CCNCc1cc(Nc2cc(C(F)(F)F)nc(/N=C(\N)Nc3ccc(Cl)cc3)n2)ccc1OC
[1]
  Reduction of live worms: 100%
[8]
  Reduction of live worms: 100%
[2]
  Reduction of live worms: 81%
[20]
  Reduction of live worms: 92%
[6]
  Animals dead: > 2
[4]
  Reduction of live worms: 94%

## CCN(CC)Cc1cc(Nc2cc(C(F)(F)F)nc(/N=C(\N)Nc3ccc(Cl)cc3)n2)ccc1O
[10]
  Reduction of live worms: 100%
[18]
  Reduction of live worms: 100%
[2]
  Reduction of live worms: 100%
[19]
  Reduction of live worms: 100%

## CCN(CC)Cc1cc(Nc2cc(C(F)(F)F)nc(/N=C(\N)Nc3ccc(C(F)(F)F)cc3)n2)ccc1O
[1]
  Reduction of live worms: 100%
[9]
  Reduction of live worms: 100%
[10]
  Reduction of live worms: 22%
[2]
  Reduction of live worms: 98%
[4]
  Reduction of live worms: 100%

## CCN(CC)Cc1cc(Nc2cc(C)nc(/N=C(\N)Nc3cc(Cl)cc(Cl)c3)n2)ccc1O
[21]
  Reduction of live worms: 0%
[9]
  Reduction of live worms: 68%
[6]
  Animals dead: > 2
